# Results: ChEMBL document CHEMBL3414514, “Synthesis and pharmacological evaluation of novel bisindole derivatives bearing oximes moiety: identification of novel proapoptotic agents” (Eur J Med Chem, 2015)
# Tests used:
# [1] = system: A549; assay: Cytotoxicity against human A549 cells after 2 days by MTT assay; type: functional, cell-based; settings: A549, 48 h
# Method in brief: (§1)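 Cells grown in medium with 10% heat-inactivated FBS at 37 C under 5% CO2. Compounds dissolved in medium with 1% DMSO; controls received 1% DMSO. After 2 days, MTT (10 mg/mL) added for 4 h, formazan dissolved in DMSO and absorbance read at 570/630 nm. Survival taken relative to negative control; IC50 by Bliss method (n = 5), at least three independent experiments.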
# [2] = system: MGC-803; assay: Cytotoxicity against human MGC803 cells after 2 days by MTT assay; type: functional, cell-based; settings: MGC-803, 48 h; method in brief: as §1
# [3] = system: HepG2; assay: Cytotoxicity against human HepG2 cells after 2 days by MTT assay; type: functional, cell-based; settings: HepG2, 48 h; method in brief: as §1
# [4] = Cytotoxicity against human T24 cells after 2 days by MTT assay; type: functional, cell-based; settings: T-24, 48 h; method in brief: as §1
# [5] = Cytotoxicity against human SPCA2 cells after 2 days by MTT assay; type: functional, cell-based; settings: SPCA2, 48 h; method in brief: as §1
# [6] = system: NCI-H460; assay: Cytotoxicity against human NCI-H460 cells after 2 days by MTT assay; type: functional, cell-based; settings: NCI-H460, 48 h; method in brief: as §1
# [7] = Cytotoxicity against human SKOV3 cells after 2 days by MTT assay; type: functional, cell-based; settings: SK-OV-3, 48 h; method in brief: as §1
# [8] = system: HUVEC; assay: Cytotoxicity against human HUVEC cells after 2 days by MTT assay; type: cell-based; settings: 48 h; method in brief: as §1
Structure (SMILES),IC50 [1] [µM],IC50 [2] [µM],IC50 [3] [µM],IC50 [4] [µM],IC50 [5] [µM],IC50 [6] [µM],IC50 [7] [µM],IC50 [8] [µM]
O/N=C1/C(c2c[nH]c3cc(F)ccc23)=Nc2cc(F)ccc21,21.3,22.1,13.8,11.7,10,22.2,16.4,> 100
N#Cc1cccc2c1/C(=N\O)C(c1c[nH]c3cccc(C#N)c13)=N2,33.6,35.4,40.5,19.4,30.9,18.8,30.6,> 100
COC(=O)c1ccc2c(c1)N=C(c1c[nH]c3cc(C(=O)OC)ccc13)/C2=N/O,25.9,29.8,20.8,14.3,27.2,20.8,26.8,> 100
Cc1cccc2c1N=C(c1c[nH]c3c(C)cccc13)/C2=N/OCc1cccc(Cl)c1,31.9,26.4,22.8,17.6,18.2,23.1,26.5,> 100
Clc1cccc(CO/N=C2/C(c3c[nH]c4ccc(Br)cc34)=Nc3ccc(Br)cc32)c1,12.9,7.6,13.3,9.34,13.5,14.6,14.1,> 100
O/N=C1/C(c2c[nH]c3ccc(F)cc23)=Nc2ccc(F)cc21,11.9,12.3,9.31,10.1,13.7,12.8,9.89,> 100
Cc1ccc(CO/N=C2/C(c3c[nH]c4ccccc34)=Nc3ccccc32)cc1,22.4,22.8,19.1,23.5,25.4,29.8,32.4,> 100
Cc1ccc(CO/N=C2/C(c3c[nH]c4ccc(Br)cc34)=Nc3ccc(Br)cc32)cc1,13.3,31.2,20.4,21.4,15.1,10.6,7.22,> 100
Nc1ccc2c(c1)/C(=N\O)C(c1c[nH]c3ccc(N)cc13)=N2,14.8,13.2,18.5,9.38,16.7,20.2,17.5,> 100
Cc1cccc2c1N=C(c1c[nH]c3c(C)cccc13)/C2=N/OCc1cccc(F)c1,23.3,31.9,34.1,21.2,20.4,16.8,17.3,> 100
COC(=O)c1ccc2c(c1)/C(=N\O)C(c1c[nH]c3ccc(C(=O)OC)cc13)=N2,20.5,22.4,15.3,11.5,14.9,14,15.6,> 100
N#Cc1ccc2c(c1)/C(=N\O)C(c1c[nH]c3ccc(C#N)cc13)=N2,14.9,18.4,30.1,28.4,19.2,14.3,25.9,> 100
O=[N+]([O-])c1ccc2c(c1)/C(=N\O)C(c1c[nH]c3ccc([N+](=O)[O-])cc13)=N2,10.4,10.8,8.25,13.2,11.2,11.5,10.7,> 100
O/N=C1/C(c2c[nH]c3ccc(OCc4ccccc4)cc23)=Nc2ccc(OCc3ccccc3)cc21,19.5,14.5,19,11.8,12,16.6,17.6,> 100
O=c1[nH]cc(F)c(=O)[nH]1 [FLUOROURACIL],38.2,,32,40.6,44.1,46.1,27.3,
COc1ccc2c(c1)/C(=N\OCc1ccc(F)cc1Cl)C(c1c[nH]c3ccc(OC)cc13)=N2,19.1,16.1,24.1,12.4,11.1,13,12.2,> 100
c1ccc(CO/N=C2/C(c3c[nH]c4ccccc34)=Nc3ccccc32)cc1,19.3,15.4,19.5,12.2,21.4,22,16.9,> 100
Fc1ccc2c(c1)/C(=N\OCc1ccccc1)C(c1c[nH]c3ccc(F)cc13)=N2,10.5,21.3,17.3,12.5,13.3,12,12.3,> 100
Cc1cccc2c1N=C(c1c[nH]c3c(C)cccc13)/C2=N/O,17.5,16.9,15.6,23.5,24.3,31.4,48,> 100
Cc1ccc(CO/N=C2/C(c3c[nH]c4ccc(F)cc34)=Nc3ccc(F)cc32)cc1,13.6,20.8,19.6,20,11,12,11.3,> 100
CCCCO/N=C1/C(c2c[nH]c3ccccc23)=Nc2ccccc21,37,23.3,33.6,35.2,29.2,42.2,46,> 100
c1ccc2c(c1)N=C(c1c[nH]c3ccccc13)/C2=N/OCC1CC1,36.7,29.9,32.1,35.4,33.8,40.9,32.3,> 100
Fc1ccc2c(c1)N=C(c1c[nH]c3cc(F)ccc13)/C2=N/OCc1ccccc1,15.7,21.9,24.1,13.3,20.2,19.4,15.6,> 100
Fc1ccc(CO/N=C2/C(c3c[nH]c4ccccc34)=Nc3ccccc32)c(Cl)c1,21.4,18.5,25.4,20,19.5,21.9,37.6,> 100
CC(=O)Nc1ccc2c(c1)/C(=N\O)C(c1c[nH]c3ccc(NC(C)=O)cc13)=N2,21.9,17.9,28.2,16.8,27.8,30.2,21.2,> 100
